Test results: ChEMBL document CHEMBL1649290, “Correlation of in vitro activity, serum levels, and in vivo efficacy of posaconazole against Rhizopus microsporus in a murine disseminated infection” (Antimicrob Agents Chemother, 2009)
≈ marks a conversion by molar mass, not a printed value. Calls of active or inactive are those of the source. No cut-off for these calls is given here.

Experiments:
[1] = Antifungal activity against Rhizopus microsporus IHEM 5234 by broth microdilution method; format: functional
Outline: (§1)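 CLSI broth microdilution reference method for molds, run on clinical R. microsporus isolates. Isolates were stored at −80°C and subcultured on potato dextrose agar at 35°C before testing. Breakpoints: intermediate 2 μg/ml, resistant ≥4 μg/ml.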

[2] = Antifungal activity against Rhizopus microsporus UTHSC 01-983 by broth microdilution method; format: functional; outline: as §1
[3] = Antifungal activity against Rhizopus microsporus CBS 102277 by broth microdilution method; format: functional; outline: as §1
[4] = Antifungal activity against Rhizopus microsporus UTHSC R-3466 by broth microdilution method; format: functional; outline: as §1
[5] = Antifungal activity against Rhizopus microsporus FMR 3542 by broth microdilution method; format: functional; outline: as §1
[6] = Antifungal activity against Rhizopus microsporus UTHSC 07-371 by broth microdilution method; format: functional
Outline: (§2)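 Clinical isolates kept at −80°C and subcultured on potato dextrose agar at 35°C before testing. MICs were determined by broth microdilution following the CLSI reference guidelines for filamentous fungi (molds), as part of a 15-strain panel tested against seven antifungal agents.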

[7] = Antifungal activity against Rhizopus microsporus IHEM 10123 by broth microdilution method; format: functional; outline: as §2
[8] = Antifungal activity against Rhizopus microsporus IHEM 4770 by broth microdilution method; format: functional; outline: as §2
[9] = Antifungal activity against Rhizopus microsporus IHEM 9503 by broth microdilution method; format: functional; outline: as §2
[10] = Antifungal activity against Rhizopus microsporus IHEM 13267 by broth microdilution method; format: functional; outline: as §2
[11] = Antifungal activity against Rhizopus microsporus UTHSC 04-3294 by broth microdilution method; format: functional; outline: as §2
[12] = Antifungal activity against Rhizopus microsporus IHEM 13311 by broth microdilution method; format: functional; outline: as §2
[13] = Antifungal activity against Rhizopus microsporus IHEM 15210 by broth microdilution method; format: functional; outline: as §2
[14] = Antifungal activity against Rhizopus microsporus IHEM 18821 by broth microdilution method; format: functional; outline: as §2
[15] = Antifungal activity against Rhizopus microsporus UTHSC 03-1802 by broth microdilution method; format: functional; outline: as §2
[16] = Drug level in serum of OF1 mouse infected with Rhizopus microsporus UTHSC 01-983 at 20 mg/kg, po BID for 5 days measured after 3 hrs post last dose; format: ADME, organism-based; set-up: dose 20 mg/kg, route oral; conditions: read-out: Drug uptake
Outline: (§3)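 Immunosuppressed OF1 mice were infected i.v. (5 per group) and dosed orally at 40 mg/kg once daily or 20 mg/kg twice daily for 5 days. Sera were taken 3 h and 24 h after the last dose. Drug was measured by agar bioassay with Candida parapsilosis ATCC 22019 in yeast nitrogen broth, against standards of 0.125–10 μg/ml. Samples were run in duplicate, and the mean of four zone readings was read from the standard curve.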

[17] = Drug level in serum of OF1 mouse infected with Rhizopus microsporus FMR 3542 at 20 mg/kg, po BID for 5 days measured after 3 hrs post last dose; format: ADME, organism-based; set-up: dose 20 mg/kg, route oral; conditions: read-out: Drug uptake; outline: as §3
[18] = Drug level in serum of OF1 mouse infected with Rhizopus microsporus FMR 3542 at 40 mg/kg, po QD measured after 24 hrs post last dose; format: ADME, organism-based; set-up: dose 40 mg/kg, route oral; conditions: read-out: Drug uptake; outline: as §3
[19] = Drug level in serum of OF1 mouse infected with Rhizopus microsporus FMR 3542 at 20 mg/kg, po BID for 5 days measured after 24 hrs post last dose; format: ADME, organism-based; set-up: dose 20 mg/kg, route oral; conditions: read-out: Drug uptake; outline: as §3
Rhizopus microsporus [20] = experiment: Antifungal activity against Rhizopus microsporus IHEM 4770 infected in OF1 mouse assessed as reduction in fungal load in brain at 20 mg/kg, QD for 5 days; format: functional, organism-based; set-up: dose 20 mg/kg
[21] = Drug level in serum of OF1 mouse infected with Rhizopus microsporus FMR 3542 at 40 mg/kg, po QD measured after 3 hrs post last dose; format: ADME, organism-based; set-up: dose 40 mg/kg, route oral; conditions: read-out: Drug uptake; outline: as §3
Rhizopus microsporus [22] = experiment: Antifungal activity against Rhizopus microsporus UTHSC R-3466 infected in OF1 mouse assessed as reduction in fungal load in kidney at 20 mg/kg, QD for 5 days; format: functional, organism-based; set-up: dose 20 mg/kg
Rhizopus microsporus [23] = experiment: Antifungal activity against Rhizopus microsporus UTHSC 01-983 infected in OF1 mouse assessed as reduction in fungal load in brain at 20 mg/kg, QD for 5 days; format: functional, organism-based; set-up: dose 20 mg/kg
Rhizopus microsporus [24] = experiment: Antifungal activity against Rhizopus microsporus IHEM 4770 infected in OF1 mouse assessed as reduction in fungal load in brain at 40 mg/kg, QD for 5 days; format: functional, organism-based; set-up: dose 40 mg/kg
Outline: (§4)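 Male OF1 mice (30 g) were immunosuppressed 1 day before infection with cyclophosphamide 200 mg/kg i.p. plus 5-fluorouracil 150 mg/kg i.v., then given 2 × 10^3 CFU i.v. (IHEM 4770: 1 × 10^4 CFU). Oral dosing was 40 mg/kg once daily or 20 mg/kg twice daily, starting 24 h post-challenge; ceftazidime s.c. was given on days 1–7. […], 10 mice per group were killed, and brain and kidney homogenates were plated on PDA (18–24 h, 35°C) for CFU.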

[25] = Drug level in serum of OF1 mouse infected with Rhizopus microsporus UTHSC 01-983 at 20 mg/kg, po BID for 5 days measured after 24 hrs post last dose; format: ADME, organism-based; set-up: dose 20 mg/kg, route oral; conditions: read-out: Drug uptake; outline: as §3
Rhizopus microsporus [26] = experiment: Antifungal activity against Rhizopus microsporus FMR 3542 infected in OF1 mouse assessed as reduction in fungal load in brain at 40 mg/kg, QD for 5 days; format: functional, organism-based; set-up: dose 40 mg/kg; outline: as §4
[27] = Drug level in serum of OF1 mouse infected with Rhizopus microsporus UTHSC 01-983 at 40 mg/kg, po QD for 5 days measured after 3 hrs post last dose; format: ADME, organism-based; set-up: dose 40 mg/kg, route oral; conditions: read-out: Drug uptake; outline: as §3
[28] = Drug level in serum of OF1 mouse infected with Rhizopus microsporus UTHSC 01-983 at 40 mg/kg, po QD for 5 days measured after 24 hrs post last dose; format: ADME, organism-based; set-up: dose 40 mg/kg, route oral; conditions: read-out: Drug uptake; outline: as §3

Row | Structure (SMILES) | MIC [1] [µg/mL] | MIC [2] [µg/mL] | MIC [3] [µg/mL] | MIC [4] [µg/mL] | MIC [5] [µg/mL] | MIC [6] [µg/mL] | MIC [7] [µg/mL] | MIC [8] [µg/mL] | MIC [9] [µg/mL] | MIC [10] [µg/mL] | MIC [11] [µg/mL] | MIC [12] [µg/mL] | MIC [13] [µg/mL] | MIC [14] [µg/mL] | MIC [15] [µg/mL] | also measured
1 | C[C@@H](c1ncncc1F)[C@](O)(Cn1cncn1)c1ccc(F)cc1F | 4 (≈ 11.5 µM) | 4 (≈ 11.5 µM) | 4 (≈ 11.5 µM) | 4 (≈ 11.5 µM) | 4 (≈ 11.5 µM) |  |  |  |  |  |  |  |  |  |  | 
2 | C[C@@H]1[C@H](O)[C@@H](C)/C=C/C=C/C=C/C=C/C=C/C=C/C=C/[C@H](O[C@@H]2O[C@H](C)[C@@H](O)[C@H](N)[C@@H]2O)C[C@@H]2O[C@](O)(C[C@@H](O)C[C@@H](O)[C@H](O)CC[C@@H](O)C[C@@H](O)CC(=O)O[C@H]1C)C[C@H](O)[C@H]2C(=O)O | 0.5 (≈ 0.541 µM) | 0.5 (≈ 0.541 µM) | 0.5 (≈ 0.541 µM) | 0.5 (≈ 0.541 µM) | 0.5 (≈ 0.541 µM) | 1 (≈ 1.08 µM) | 0.5 (≈ 0.541 µM) | 0.5 (≈ 0.541 µM) | 0.5 (≈ 0.541 µM) | 0.5 (≈ 0.541 µM) | 1 (≈ 1.08 µM) | 0.5 (≈ 0.541 µM) | 0.5 (≈ 0.541 µM) | 0.5 (≈ 0.541 µM) | 1 (≈ 1.08 µM) | 
3 | CC[C@@H]([C@H](C)O)n1ncn(-c2ccc(N3CCN(c4ccc(OC[C@@H]5CO[C@@](Cn6cncn6)(c6ccc(F)cc6F)C5)cc4)CC3)cc2)c1=O [POSACONAZOLE] | 0.25 (≈ 0.357 µM) | 0.25 (≈ 0.357 µM) | 0.5 (≈ 0.713 µM) | 0.25 (≈ 0.357 µM) | 2 (≈ 2.85 µM) | 0.25 (≈ 0.357 µM) | 1 (≈ 1.43 µM) | 2 (≈ 2.85 µM) | 0.5 (≈ 0.713 µM) | 0.5 (≈ 0.713 µM) | 0.25 (≈ 0.357 µM) | 0.5 (≈ 0.713 µM) | 0.5 (≈ 0.713 µM) | 1 (≈ 1.43 µM) | 0.25 (≈ 0.357 µM) | concentration at 3 h [16]: 7600 ng/mL; concentration at 3 h [17]: 8040 ng/mL; concentration at 24 h [18]: 950 ng/mL; concentration at 24 h [19]: 2150 ng/mL; Activity (Rhizopus microsporus [20]): Active; concentration at 3 h [21]: 5310 ng/mL; Activity (Rhizopus microsporus [22]): Active; Activity (Rhizopus microsporus [23]): Active; Activity (Rhizopus microsporus [24]): Active; concentration at 24 h [25]: 2040 ng/mL; Activity (Rhizopus microsporus [26]): Active; concentration at 3 h [27]: 5960 ng/mL; concentration at 24 h [28]: 1050 ng/mL
4 | CCC(C)n1ncn(-c2ccc(N3CCN(c4ccc(OCC5COC(Cn6cncn6)(c6ccc(Cl)cc6Cl)O5)cc4)CC3)cc2)c1=O (stereo not drawn) | 1 (≈ 1.42 µM) | 1 (≈ 1.42 µM) | 1 (≈ 1.42 µM) | 1 (≈ 1.42 µM) | 1 (≈ 1.42 µM) | 1 (≈ 1.42 µM) | 2 (≈ 2.83 µM) | 2 (≈ 2.83 µM) | 4 (≈ 5.67 µM) | 1 (≈ 1.42 µM) | 1 (≈ 1.42 µM) | 1 (≈ 1.42 µM) | 1 (≈ 1.42 µM) | 2 (≈ 2.83 µM) | 1 (≈ 1.42 µM) | 
